Laboratory results taken from ChEMBL document CHEMBL4602716, “Development of Selective Histone Deacetylase 6 (HDAC6) Degraders Recruiting Von Hippel-Lindau (VHL) E3 Ubiquitin Ligase” (ACS Med Chem Lett, 2020).
Activity calls are given as the source filed them. No cut-off for these calls is given here.

What was measured:
Assay type in all cases: cell-based
[1] = target: T1, von Hippel-Lindau disease tumor suppressor/Protein deacetylase HDAC6 (Mus musculus) (UniProt Q9Z2V5+P40338); experiment: Protac activity at VHL/HDAC6 in mouse 4935 cells assessed as HDAC6 degradation after 6 hrs by ELISA relative to control
[2] = target: T2, von Hippel-Lindau disease tumor suppressor/Protein deacetylase HDAC6 (Homo sapiens, UniProt Q9UBN7+P40337); experiment: Protac activity at VHL/HDAC6 in human MM1S cells assessed as HDAC6 degradation at 100 nM measured after 6 hrs by ELISA
In short: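 Linker-length screen. MM1S cells were treated with degraders at 100 nM for 6 h, and HDAC6 protein level was quantified by in-cell ELISA.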
Target sequence in this assay (P40337 whole entry, looked up): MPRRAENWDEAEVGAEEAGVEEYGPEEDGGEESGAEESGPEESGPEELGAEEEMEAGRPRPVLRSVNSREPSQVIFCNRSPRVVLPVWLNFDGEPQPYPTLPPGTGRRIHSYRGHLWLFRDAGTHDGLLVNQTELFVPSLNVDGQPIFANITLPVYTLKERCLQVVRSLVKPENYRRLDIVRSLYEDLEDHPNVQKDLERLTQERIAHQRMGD
Target sequence in this assay (Q9UBN7 whole entry, looked up): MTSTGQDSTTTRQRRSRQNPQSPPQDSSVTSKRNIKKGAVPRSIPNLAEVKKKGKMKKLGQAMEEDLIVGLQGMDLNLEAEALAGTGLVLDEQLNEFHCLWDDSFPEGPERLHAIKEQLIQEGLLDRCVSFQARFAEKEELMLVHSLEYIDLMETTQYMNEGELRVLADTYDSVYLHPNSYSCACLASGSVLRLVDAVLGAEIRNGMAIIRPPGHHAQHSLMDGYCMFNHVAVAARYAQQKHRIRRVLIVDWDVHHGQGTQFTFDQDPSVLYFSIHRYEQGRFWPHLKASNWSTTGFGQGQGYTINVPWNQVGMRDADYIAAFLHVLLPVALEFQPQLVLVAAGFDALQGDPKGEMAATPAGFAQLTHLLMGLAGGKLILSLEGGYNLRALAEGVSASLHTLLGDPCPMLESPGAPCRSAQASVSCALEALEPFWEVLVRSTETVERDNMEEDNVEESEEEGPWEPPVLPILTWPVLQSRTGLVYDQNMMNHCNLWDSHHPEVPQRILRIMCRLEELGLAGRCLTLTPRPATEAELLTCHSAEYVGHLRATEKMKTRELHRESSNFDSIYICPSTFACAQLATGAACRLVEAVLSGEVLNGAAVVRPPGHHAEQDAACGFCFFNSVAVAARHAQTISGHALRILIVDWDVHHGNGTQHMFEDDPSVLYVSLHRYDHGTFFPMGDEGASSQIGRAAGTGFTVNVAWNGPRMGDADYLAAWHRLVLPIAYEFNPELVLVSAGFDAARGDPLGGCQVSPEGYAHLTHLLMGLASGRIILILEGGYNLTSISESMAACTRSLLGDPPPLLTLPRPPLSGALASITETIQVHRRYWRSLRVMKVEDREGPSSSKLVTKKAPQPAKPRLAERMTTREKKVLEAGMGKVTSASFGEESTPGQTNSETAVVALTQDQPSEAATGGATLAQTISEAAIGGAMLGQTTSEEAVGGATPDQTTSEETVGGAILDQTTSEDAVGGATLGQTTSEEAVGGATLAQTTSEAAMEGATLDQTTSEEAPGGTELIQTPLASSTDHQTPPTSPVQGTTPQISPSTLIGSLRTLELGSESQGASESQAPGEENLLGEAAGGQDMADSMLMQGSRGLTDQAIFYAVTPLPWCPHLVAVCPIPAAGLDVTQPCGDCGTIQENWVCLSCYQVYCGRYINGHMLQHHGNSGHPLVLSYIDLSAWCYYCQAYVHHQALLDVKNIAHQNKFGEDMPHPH

[3] = target: T2, von Hippel-Lindau disease tumor suppressor/Protein deacetylase HDAC6; experiment: Protac activity at VHL/HDAC6 in human MM1S cells assessed as HDAC6 degradation at 10 nM measured after 4 hrs by Western blot analysis
In short: (§1)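 Dose-response in MM1S cells treated with degrader from 1 nM to 30 μM for 4 h. Lysates were immunoblotted for HDAC6 and acetylated tubulin.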
Target sequence in this assay (P40337 whole entry, looked up): as the sequence (P40337 whole entry, looked up) above
Target sequence in this assay (Q9UBN7 whole entry, looked up): as the sequence (Q9UBN7 whole entry, looked up) above

[4] = target: von Hippel-Lindau disease tumor suppressor/DNA-binding protein Ikaros (Homo sapiens) (UniProt P40337+Q13422); experiment: Protac activity at VHL/IKZF1 in human MM1S cells assessed as IKZF1 degradation at 100 nM after 4 hrs by Western blot analysis
[5] = target: T2, von Hippel-Lindau disease tumor suppressor/Protein deacetylase HDAC6; experiment: Protac activity at VHL/HDAC6 in human MM1S cells assessed as increase in tubulin acetylation at 100 nM measured after 6 hrs by Western blot analysis
In short: (§2)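 MM1S cells were treated with degraders at 100 nM for 6 h. Lysates were analysed by Western blot for HDAC6 and acetylated tubulin.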
Target sequence in this assay (P40337 whole entry, looked up): as the sequence (P40337 whole entry, looked up) above
Target sequence in this assay (Q9UBN7 whole entry, looked up): as the sequence (Q9UBN7 whole entry, looked up) above

[6] = target: von Hippel-Lindau disease tumor suppressor/Histone deacetylase 5 (Homo sapiens) (UniProt Q9UQL6+P40337); experiment: Protac activity at VHL/HDAC5 in human MM1S cells assessed as HDAC5 degradation at 100 nM after 4 hrs by Western blot analysis
[7] = target: T2, von Hippel-Lindau disease tumor suppressor/Protein deacetylase HDAC6; experiment: Protac activity at VHL/HDAC6 in human MM1S cells assessed as reduction in protein level at 100 nM after 4 hrs by Western blot analysis
Target sequence in this assay (P40337 whole entry, looked up): as the sequence (P40337 whole entry, looked up) above
Target sequence in this assay (Q9UBN7 whole entry, looked up): as the sequence (Q9UBN7 whole entry, looked up) above

[8] = target: T2, von Hippel-Lindau disease tumor suppressor/Protein deacetylase HDAC6; experiment: Protac activity at VHL/HDAC6 in human U87MG cells assessed as induction of HDAC degradation by Western blot analysis; conditions: U-87MG ATCC
Target sequence in this assay (P40337 whole entry, looked up): as the sequence (P40337 whole entry, looked up) above
Target sequence in this assay (Q9UBN7 whole entry, looked up): as the sequence (Q9UBN7 whole entry, looked up) above

[9] = target: von Hippel-Lindau disease tumor suppressor/Histone deacetylase 1 (Homo sapiens) (UniProt Q13547+P40337); experiment: Protac activity at VHL/HDAC1 in human MM1S cells assessed as HDAC1 degradation at 100 nM after 4 hrs by Western blot analysis
[10] = target: von Hippel-Lindau disease tumor suppressor/Histone deacetylase 4 (Homo sapiens) (UniProt P56524+P40337); experiment: Protac activity at VHL/HDAC4 in human MM1S cells assessed as HDAC4 degradation at 100 nM after 4 hrs by Western blot analysis
[11] = target: T1, von Hippel-Lindau disease tumor suppressor/Protein deacetylase HDAC6 (Mus musculus); experiment: Protac activity at VHL/HDAC6 in mouse 4935 cells assessed as HDAC6 degradation at 10 nM to 10 uM after 6 hrs by Western blot analysis
In short: (§3)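 Mouse 4935 cells were treated with degraders for 6 h, then analysed by Western blot for HDAC6 and acetylated tubulin.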

[12] = target: T2, von Hippel-Lindau disease tumor suppressor/Protein deacetylase HDAC6; experiment: Protac activity at VHL/HDAC6 in human MM1S cells measured after 6 hrs by ELISA relative to control
In short: (§4)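 MM1S multiple myeloma cells exposed to degraders for 6 h. HDAC6 protein level was read by in-cell ELISA; dose-response ran from 1 nM to 3 μM. DC50 and Dmax were derived from the dose-response curve.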
Target sequence in this assay (P40337 whole entry, looked up): as the sequence (P40337 whole entry, looked up) above
Target sequence in this assay (Q9UBN7 whole entry, looked up): as the sequence (Q9UBN7 whole entry, looked up) above

[13] = target: T2, von Hippel-Lindau disease tumor suppressor/Protein deacetylase HDAC6; experiment: Protac activity at VHL/HDAC6 in human MM1S cells assessed as HDAC6 degradation at 100 nM pretreated for 1 hr in presence of HDAC6 inhibitor Next-A by Western blot analysis
In short: (§5)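 MM1S cells were pretreated for 1 h with a pathway inhibitor or competing ligand, then given degrader at 100 nM. HDAC6 was read by Western blot. Pretreatment levels: MG132 1 μM, bortezomib 1 μM, MLN4924 5 μM, Next-A 5 μM; VHL-1 was titrated.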

[14] = target: T3, von Hippel-Lindau disease tumor suppressor/Protein deacetylase HDAC6 (Mus musculus, UniProt Q9Z2V5+P40338); experiment: Protac activity at VHL/HDAC6 in mouse 4935 cells assessed as HDAC6 degradation after 6 hrs by ELISA
[15] = target: T2, von Hippel-Lindau disease tumor suppressor/Protein deacetylase HDAC6; experiment: Protac activity at VHL/HDAC6 in human MM1S cells assessed as HDAC6 degradation at 100 nM measured after 4 hrs by Western blot analysis; in short: as §1
[16] = target: T2, von Hippel-Lindau disease tumor suppressor/Protein deacetylase HDAC6; experiment: Protac activity at VHL/HDAC6 in human MM1S cells assessed as HDAC6 degradation at 100 nM pretreated for 1 hr in presence of proteasome inhibitor MG132 by Western blot analysis; in short: as §5
[17] = target: T2, von Hippel-Lindau disease tumor suppressor/Protein deacetylase HDAC6; experiment: Protac activity at VHL/HDAC6 in human MM1S cells assessed as increase in tubulin acetylation at 300 nM after 4 hrs by Western blot analysis; in short: as §1
[18] = target: von Hippel-Lindau disease tumor suppressor/Histone deacetylase 3 (Homo sapiens) (UniProt O15379+P40337); experiment: Protac activity at VHL/HDAC3 in human MM1S cells assessed as HDAC3 degradation at 100 nM after 4 hrs by Western blot analysis
[19] = target: T2, von Hippel-Lindau disease tumor suppressor/Protein deacetylase HDAC6; experiment: Protac activity at VHL/HDAC6 in human MM1S cells measured after 6 hrs by ELISA; in short: as §4
[20] = target: T2, von Hippel-Lindau disease tumor suppressor/Protein deacetylase HDAC6; experiment: Protac activity at VHL/HDAC6 in human MM1S cells assessed as compound-HDAC6 complex formation at 3 uM after 6 hrs
[21] = target: von Hippel-Lindau disease tumor suppressor/Histone deacetylase 2 (Homo sapiens) (UniProt Q92769+P40337); experiment: Protac activity at VHL/HDAC2 in human MM1S cells assessed as HDAC2 degradation at 100 nM after 4 hrs by Western blot analysis
[22] = target: T2, von Hippel-Lindau disease tumor suppressor/Protein deacetylase HDAC6; experiment: Protac activity at VHL/HDAC6 in human HEK293T cells assessed as induction of HDAC degradation by Western blot analysis; conditions: HEK-293T
[23] = target: T2, von Hippel-Lindau disease tumor suppressor/Protein deacetylase HDAC6; experiment: Protac activity at VHL/HDAC6 in human MM1S cells assessed as reduction in protein level at 100 nM after 30 mins by Western blot analysis
[24] = target: T2, von Hippel-Lindau disease tumor suppressor/Protein deacetylase HDAC6; experiment: Protac activity at VHL/HDAC6 in human MM1S cells assessed as HDAC6 degradation at 100 nM pretreated for 1 hr in presence of proteasome inhibitor Bortezomib by Western blot analysis; in short: as §5
[25] = target: T2, von Hippel-Lindau disease tumor suppressor/Protein deacetylase HDAC6; experiment: Protac activity at VHL/HDAC6 in human MM1S cells assessed as HDAC6 degradation at 100 nM pretreated for 1 hr in presence of 5 uM VHL-1 by Western blot analysis; in short: as §5
[26] = target: T2, von Hippel-Lindau disease tumor suppressor/Protein deacetylase HDAC6; experiment: Protac activity at VHL/HDAC6 in human MM1S cells assessed as induction of tubulin acetylation at 1 uM after 4 hrs by Western blot analysis; in short: as §1
[27] = target: T2, von Hippel-Lindau disease tumor suppressor/Protein deacetylase HDAC6; experiment: Protac activity at VHL/HDAC6 in human MM1S cells assessed as compound-VHL complex formation at 3 uM after 6 hrs
[28] = target: T2, von Hippel-Lindau disease tumor suppressor/Protein deacetylase HDAC6; experiment: Protac activity at VHL/HDAC6 in human MCF7 cells assessed as induction of HDAC degradation by Western blot analysis
[29] = target: T3, von Hippel-Lindau disease tumor suppressor/Protein deacetylase HDAC6; experiment: Protac activity at VHL/HDAC6 in mouse 4935 cells assessed as HDAC6 degradation after 6 hrs by Western blot analysis; in short: as §3
[30] = target: T2, von Hippel-Lindau disease tumor suppressor/Protein deacetylase HDAC6; experiment: Protac activity at VHL/HDAC6 in human MM1S cells assessed as induction of tubulin acetylation after 4 hrs by Western blot analysis; in short: as §1
[31] = target: T1, von Hippel-Lindau disease tumor suppressor/Protein deacetylase HDAC6 (Mus musculus); experiment: Protac activity at VHL/HDAC6 in mouse 4935 cells assessed as tubulin acetylation at 10 nM to 10 uM after 6 hrs by Western blot analysis; in short: as §3
[32] = target: T2, von Hippel-Lindau disease tumor suppressor/Protein deacetylase HDAC6; experiment: Protac activity at VHL/HDAC6 in human MM1S cells assessed as tubulin acetylation at 100 nM to 1 microM after 6 hrs by Western blot analysis
[33] = target: von Hippel-Lindau disease tumor suppressor/Histone deacetylase 7 (Homo sapiens) (UniProt Q8WUI4+P40337); experiment: Protac activity at VHL/HDAC7 in human MM1S cells assessed as HDAC7 degradation at 100 nM after 4 hrs by Western blot analysis
[34] = target: T2, von Hippel-Lindau disease tumor suppressor/Protein deacetylase HDAC6; experiment: Protac activity at VHL/HDAC6 in human A549 cells assessed as induction of HDAC degradation by Western blot analysis
[35] = target: von Hippel-Lindau disease tumor suppressor/Zinc finger protein Aiolos (Homo sapiens) (UniProt P40337+Q9UKT9); experiment: Protac activity at VHL/IKZF3 in human MM1S cells assessed as IKZF3 degradation at 100 nM after 4 hrs by Western blot analysis
[36] = target: T2, von Hippel-Lindau disease tumor suppressor/Protein deacetylase HDAC6; experiment: Protac activity at VHL/HDAC6 in human MM1S cells assessed as HDAC6 degradation at 100 nM measured after 6 hrs by Western blot analysis; in short: as §2

T1 sequence (P40338 whole entry, looked up): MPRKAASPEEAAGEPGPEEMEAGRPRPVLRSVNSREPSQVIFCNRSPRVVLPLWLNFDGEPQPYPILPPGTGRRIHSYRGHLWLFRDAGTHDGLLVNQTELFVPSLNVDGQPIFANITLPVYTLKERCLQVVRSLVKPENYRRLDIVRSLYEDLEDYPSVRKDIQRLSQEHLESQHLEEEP
T1 sequence (Q9Z2V5 whole entry, looked up): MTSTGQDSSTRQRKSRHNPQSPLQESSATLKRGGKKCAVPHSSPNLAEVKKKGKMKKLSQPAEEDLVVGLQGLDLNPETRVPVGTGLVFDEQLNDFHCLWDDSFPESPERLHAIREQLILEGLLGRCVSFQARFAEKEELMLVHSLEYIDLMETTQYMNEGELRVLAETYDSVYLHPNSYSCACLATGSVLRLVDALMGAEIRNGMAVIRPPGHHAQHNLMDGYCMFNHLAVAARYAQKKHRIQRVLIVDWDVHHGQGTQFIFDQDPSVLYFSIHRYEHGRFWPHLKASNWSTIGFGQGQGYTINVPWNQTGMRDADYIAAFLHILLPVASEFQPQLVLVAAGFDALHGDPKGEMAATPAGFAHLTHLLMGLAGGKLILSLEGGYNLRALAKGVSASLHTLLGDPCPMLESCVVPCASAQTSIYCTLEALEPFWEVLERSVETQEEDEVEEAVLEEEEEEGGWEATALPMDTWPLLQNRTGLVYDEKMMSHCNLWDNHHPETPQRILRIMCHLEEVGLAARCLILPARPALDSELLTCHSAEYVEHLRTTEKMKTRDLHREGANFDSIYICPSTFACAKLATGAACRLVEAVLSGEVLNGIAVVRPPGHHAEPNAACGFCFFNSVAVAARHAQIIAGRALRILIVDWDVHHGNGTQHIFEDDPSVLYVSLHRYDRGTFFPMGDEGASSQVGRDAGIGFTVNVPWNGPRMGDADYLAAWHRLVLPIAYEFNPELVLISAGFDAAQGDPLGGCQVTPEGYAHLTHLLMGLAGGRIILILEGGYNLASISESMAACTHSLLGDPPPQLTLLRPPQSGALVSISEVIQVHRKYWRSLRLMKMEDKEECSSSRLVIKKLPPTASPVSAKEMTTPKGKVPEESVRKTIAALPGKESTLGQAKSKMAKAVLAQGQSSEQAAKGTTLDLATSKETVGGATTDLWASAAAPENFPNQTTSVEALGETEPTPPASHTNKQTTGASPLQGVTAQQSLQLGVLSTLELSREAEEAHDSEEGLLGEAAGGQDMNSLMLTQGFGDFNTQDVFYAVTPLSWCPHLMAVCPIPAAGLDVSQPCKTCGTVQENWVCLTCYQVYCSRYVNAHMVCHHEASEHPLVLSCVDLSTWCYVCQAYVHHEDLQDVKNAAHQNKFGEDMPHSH
T3 sequence (Q9Z2V5 whole entry): as the sequence (Q9Z2V5 whole entry, looked up) above
T3 sequence (P40338 whole entry): as the sequence (P40338 whole entry, looked up) above

CCCCN(Cc1ccc(C(=O)NO)cc1)C(=O)Nc1ccc(OCCCCCCCCCCCn2cc(CCCCC(=O)N[C@H](C(=O)N3C[C@H](O)C[C@H]3C(=O)NCc3ccc(-c4scnc4C)cc3)C(C)(C)C)nn2)cc1
Emax [1]: 57%
Activity [2]: Active
Activity [3]: Active
Activity [4]: inactive
Activity [5]: Active
Activity [6]: inactive
Activity [7]: Active
Activity [8]: Dose-dependent effect
Activity [9]: inactive
Activity [10]: inactive
Activity [11]: Active
Emax [12]: 90%
Activity [13]: inactive
DC50 [14]: 4.3 nM
Activity [15]: Active
Activity [16]: inactive
Activity [17]: Active
Activity [18]: inactive
DC50 [19]: 7.1 nM
Activity [20]: Active
Activity [21]: inactive
Activity [22]: Dose-dependent effect
Activity [23]: Active
Activity [24]: inactive
Activity [25]: inactive
Activity [26]: Active
Activity [27]: Active
Activity [28]: Dose-dependent effect
DC50 [29]: 12 nM
Activity [30]: Dose-dependent effect
Activity [31]: Active
Activity [32]: Active
Activity [33]: inactive
Activity [34]: Dose-dependent effect
Activity [35]: inactive
Activity [36]: Active
